CHRM5 PAM: CHRM5 positive allosteric modulation; P08912; CHO-K1 hM5, Fluo-8 calcium, ACh EC20 PAM; 0% = ACh EC20, 100% = ACh EC100; activation, % at 3 µM; 360,000 compounds, 0.3% hits; AID 624038;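 active = activation above the run cutoff, the mean activation of all test compounds plus 3 SD, cut at about 18% in these data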
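Test system: CHO-K1 hM5 cells / Doses: single-point, 3 µM nominal / Times: Post-acetylcholine fluorescence recording 140 s / Technique: Fluo-8 calcium fluorescence / Measure: Max/basal fluorescence ratio as % of EC20–EC100 ACh window / Benchmarks: low control EC20 acetylcholine (0%), high control EC100 acetylcholine (100%) / Replicates: one well per compound, no replicates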
CHRM4 antagonist: CHRM4 antagonism in calcium assay. CHO-hM4 cells, ACh EC80, Fluo-8 calcium fluorescence. P08173. 360,000 compounds, 0.73% hits. inhibition, % at 3 µM. AID 624125;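 active = inhibition above its plate's cutoff, the mean inhibition of sample wells plus 3 SD, cut at about 27% in these data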;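 note: 0% = acetylcholine EC80 with DMSO and 100% = DMSO without agonist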
Target sequence (P08173 whole entry, looked up): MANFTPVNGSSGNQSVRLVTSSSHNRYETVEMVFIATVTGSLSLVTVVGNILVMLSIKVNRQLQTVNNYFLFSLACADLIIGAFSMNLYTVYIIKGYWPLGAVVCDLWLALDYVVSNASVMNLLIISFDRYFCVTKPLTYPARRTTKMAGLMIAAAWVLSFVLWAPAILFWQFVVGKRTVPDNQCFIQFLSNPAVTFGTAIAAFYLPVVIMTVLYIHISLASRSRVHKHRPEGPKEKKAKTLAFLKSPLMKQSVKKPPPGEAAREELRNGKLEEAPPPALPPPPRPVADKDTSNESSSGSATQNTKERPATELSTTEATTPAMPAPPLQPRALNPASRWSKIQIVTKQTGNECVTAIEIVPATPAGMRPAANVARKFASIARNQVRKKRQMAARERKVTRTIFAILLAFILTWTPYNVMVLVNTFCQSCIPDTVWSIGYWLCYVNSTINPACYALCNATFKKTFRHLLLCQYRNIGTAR
CHRM4 agonist: agonists of human muscarinic M4 receptor (CHRM4); P08173; CHO-K1 hM4/Gqi5, Fluo-8 calcium fluorescence; vehicle 0%, full acetylcholine response 100%; activation, % at 3 µM; 360,000 compounds, 0.14% hits; AID 624127;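 active = activation above the run mean over all test wells plus 3 SD, cut at about 32% in these data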;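 note: peak over basal fluorescence ratio per well then scaled between controls; 0% = DMSO wells and 100% = acetylcholine at EC100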
M4 PAM: CHRM4 positive allosteric modulation; CHO-K1 hM4/Gqi5, Fluo-8 calcium fluorescence, ACh EC20; 0% = ACh EC20, 100% = maximal ACh; P08173; 360,000 compounds, 0.4% hits; activation, % at 3 µM;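 active = activation above its plate's cutoff, the mean activation of sample wells plus 3 SD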
M5 antag: CHRM5 antagonism in calcium assay; inhibition, % at 3 µM; P08912; AID 624040; CHO-hM5 cells, Fluo-8 calcium fluorescence, ACh EC80; 360,000 compounds, 0.59% hits;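 active = inhibition above a per-plate cutoff, the mean of that plate's test compounds plus 3 SD, cut at about 27% in these data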;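 note: 0% = acetylcholine EC80 with DMSO and 100% = DMSO without agonist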
M5 ag: agonists of human muscarinic M5 receptor (CHRM5); P08912; activation, % at 3 µM; AID 624037; 360,000 compounds, 0.19% hits; CHO-K1 hM5 cells, Fluo-8 calcium fluorescence; 0% DMSO wells, 100% maximal acetylcholine response;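 active = activation above the run's mean over test compounds plus 3 SD, cut at about 23% in these data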;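 note: signal is peak over basal fluorescence ratio across the kinetic read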
An asterisk follows results filed as active. The list is not random: actives were taken first. Their share in the collection is about 1.8%.

SMILES | CHRM5 PAM | CHRM4 antagonist | CHRM4 agonist | M4 PAM | M5 antag | M5 ag
O=[N+]([O-])c1cc(O)c(O)c([N+](=O)[O-])c1 | -4 | 5 | 1 | 0 | 8 | 0
CC(=O)OC(C)(C)/C=C/C(=O)[C@](C)(O)C1[C@H](O)C[C@@]2(C)C3CC=C4C(C[C@H](O)C(=O)C4(C)C)[C@]3(C)C(=O)C[C@]12C (stereo partly drawn) | 14 | -14 | 1 | 24* | -3 | 3
C=C1C(C)C2C(Cc3ccccc3)NC(=O)C23C(OC(C)=O)C=CC(C)(O)CC(C)CC=CC3C1O (stereo not drawn) | 21* | -19 | 2 | 7 | -12 | 4
CC(C)(O)/C=C/C(=O)C(C)(O)C1C(O)CC2(C)C3CC=C4C(C=C(O)C(=O)C4(C)C)C3(C)C(=O)CC12C (stereo not drawn) | 19* | -22 | 1 | 14 | -6 | 4
O=C(Cc1ccccc1)Oc1cccc(N2C(=O)CCC2=O)c1 | -5 | 1 | 0 | -3 | -1 | 5
CC1c2ccccc2-n2nncc2CN1C (stereo not drawn) | 0 | -9 | 1 | 1 | -2 | 0
Cc1ccc(C(O)(C(=O)OC(C)C)C(O)c2ccc(F)cc2)cc1 (stereo not drawn) | 8 | -11 | 1 | -3 | -6 | -2
CCCCCCn1c(O)c(C=Nc2c(C)n(C)n(-c3ccccc3)c2=O)c(=O)[nH]c1=O | 25* | -8 | -1 | 12 | 19 | -4
C[C@@]12CC[C@@H](c3cc4c(cc3C1)OCO4)N2c1ccccc1 | 1 | 2 | -3 | -10 | -4 | -4
OC(c1ccccc1)(c1ccc(Cl)cc1)C1CN2CCC1CC2 (stereo not drawn) | -32 | 44* | 9 | -55 | 60* | -18
O=C1NC(=O)N(c2ccccc2)C(=O)/C1=C/c1ccc(Sc2ccccc2)o1 | 6 | -1 | 3 | 6 | -1 | 2
O=C1OC(c2ccc(Br)cc2)=N/C1=C\N1CC2CC(C1)c1cccc(=O)n1C2 (stereo not drawn) | 4 | 5 | 0 | -6 | -1 | -12
CCC1(C)OC(c2ccccc2)=C/C(=C/C=C2C(=O)NC(=O)NC2=O)O1 (stereo not drawn) | -19 | 10 | 16 | -10 | 5 | 61*
Cc1ccc2c(c1N)C(=O)c1ccccc1C2=O | -12 | 14 | 14 | -2 | 28* | 5
CC(C)(C)c1cc(OC(=O)Cc2ccccc2)ccc1O | 19* | -3 | -1 | -4 | -5 | 0
CC1(C)OC(c2ccccc2)=C/C(=C/C=C2C(=O)NC(=O)NC2=O)O1 | -19 | 3 | 20 | -8 | 14 | 75*
COC(=O)C1=C(c2c(C)noc2C)C[C@@H]2CC[C@H]1N2C(=O)NC1Cc2ccccc2C1 | -2 | 0 | 0 | 15 | 10 | -1
CCC(C#N)(CC)P(=S)(c1ccccc1)c1ccccc1 | -11 | -1 | -2 | -11 | 2 | -6
COc1ccc(CCN)cc1S(N)(=O)=O | 0 | -4 | 2 | -1 | -10 | 2
CN(Cc1cccc(-c2ccncc2)c1)C(=O)Oc1ccccc1Cc1ccccc1 | -22 | 37* | 17 | -15 | 43* | 2
COC12c3ccccc3-c3ccccc3C1C(C(=O)O)C2C(=O)O (stereo not drawn) | 3 | 4 | 1 | 6 | -3 | 3
CSCCC(c1nnnn1Cc1ccccc1)N1CCC2(CC1)C(=O)NCN2c1ccccc1 (stereo not drawn) | 0 | 2 | 25 | -14 | -1 | 44*
O=C1NC(=O)C(=Cc2ccc(-c3ccc(F)cc3O)o2)C(=O)N1 | 5 | -6 | 12 | 26* | 16 | 25*
CC(CC(C#N)(c1ccccc1)c1ccccc1)N(C)C (stereo not drawn) | -23 | 91* | 1 | -17 | 99* | -6
O=S(=O)(c1cc(Cl)cc(Cl)c1)N1Cc2cc(N3CCOCC3)ccc2-n2nncc2C1 | 0 | -12 | 0 | 0 | 2 | 1
SMILES | CHRM5 PAM | CHRM4 antagonist | CHRM4 agonist | M4 PAM | M5 antag | M5 ag
COc1ccccc1CCNC1C2CC3CC(C2)CC1C3 (stereo not drawn) | -7 | 32* | 1 | -14 | 8 | -8
O=C1NC(=O)C(=Cc2ccc(-c3ccc(Cl)cc3)o2)C(=O)N1 | 22* | -4 | 1 | 17 | -12 | -2
CCOC(=O)[C@]12Cc3ccc(C)cc3[C@H]1N(C1CCCCC1)C(=O)c1cc(OC)ccc12 | 16 | 21 | -2 | 5 | 4 | 18
COc1ccc(OCC#CCN2CCC(C)CC2)cc1 | -7 | 8 | 0 | -10 | 13 | -10
OC(c1ccccc1)(c1ccccc1)C1CN2CCC1CC2 (stereo not drawn) | -22 | 75* | 1 | -21 | 99* | -12
C[C@]12CCC3[C@@H](CC[C@@H]4C[C@H](O)CC[C@]34C)[C@@H]1CCC2=O (stereo partly drawn) | -1 | 8 | 3 | 0 | -1 | 1
NC(Cc1ccc(Cl)cc1)c1csc(Nc2ncccn2)n1 (stereo not drawn) | 0 | 96* | 2 | -14 | 0 | 4
O=c1[nH]c2ccccc2n1C1CCN(C(CCc2ccccc2)c2nnnn2Cc2ccccc2)CC1 (stereo not drawn) | -14 | 21 | 20 | -8 | 6 | 9
Cc1c(N=Cc2c(O)n(CCc3ccccc3)c(=O)[nH]c2=O)c(=O)n(-c2ccccc2)n1C | -5 | -3 | 2 | -7 | 4 | -6
CNc1cc(Cl)c2nonc2c1[N+](=O)[O-] | -7 | 34* | -2 | -6 | 15 | -5
O=c1[nH]c2ccccc2n1C1CCN(C(c2nnnn2Cc2ccccc2)C2CC2)CC1 (stereo not drawn) | -18 | 29* | 24 | -13 | 24 | 14
CCOC(=O)[C@]12Cc3cc(Cl)ccc3[C@H]1N(C1CCCCC1)C(=O)c1cc(OC)ccc12 | 6 | 77* | 1 | -9 | 18 | 51*
C[C@@H]1COc2cccc(N3CCN(C)CC3)c2S(=O)(=O)N1 | -16 | 1 | 1 | -3 | 0 | -7
O=C1NC(=O)N(c2ccccc2F)C(=O)/C1=C/c1ccc(Sc2nc3ccccc3[nH]2)o1 | -9 | 21 | 41* | -28 | 5 | 16
CN1/C(=C\C=C2C(=O)NC(=O)NC2=O)C(C)(C)c2ccccc21 | -18 | 10 | 17 | -17 | 10 | 14
